Laboratory results: ChEMBL document CHEMBL1129547, “Synthesis and biological evaluation of naphthyldesferrithiocin iron chelators” (1996)

Assays:
[1] = The amount of iron absorbed by the untreated over a period of 3 days animals at prodrug dosage of 300(umol/kg) (route per oral)using 40% cremophore as vehical in Cebus monkeys; assay type: functional
Summary of the method: (§1)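 Baseline period in iron-overloaded Cebus monkeys housed in metabolic cages on a low-iron liquid diet begun 7 days before dosing, fed by body weight with intake monitored. Iron intake and output were measured over the 3 days before drug administration (day −2 to day 0). Urine and feces were collected at 24-h intervals and iron determined by flame atomic absorption. Net balance = intake − (urinary + fecal iron).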

[2] = The amount of iron absorbed by the treated animals at postdrug dosage of 300(umol/kg) (route sub cutaneous) using 40% cremophore as vehical in Cebus monkeys; assay type: functional
Summary of the method: (§2)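 Iron-overloaded Cebus monkeys were kept in metabolic cages on a low-iron liquid diet starting 7 days before dosing, fed by body weight with intake monitored, and fasted 24 h before dosing. They were sedated with ketamine (7–10 mg/kg im) plus scopolamine (0.04–0.07 mg/kg im). Urine and feces were collected every 24 h over days 1–3 and iron measured by flame AA. Iron balance = dietary intake − (urinary + fecal iron).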

[3] = The amount of iron absorbed by the untreated over a period of 3 days animals at prodrug dosage of 300(umol/kg) (route sub cutaneous) using 40% cremophore as vehical in Cebus monkeys; assay type: functional; summary of the method: as §1
[4] = The amount of iron absorbed by the treated animals at postdrug dosage of 300(umol/kg) (route per oral)using 40% cremophore as vehical in Cebus monkeys; assay type: functional; summary of the method: as §2
[5] = The amount of iron absorbed by the untreated over a period of 3 days animals at prodrug dosage of 150(umol/kg) (route sc)using distill water as vehical; assay type: functional, Cercopithecidae; summary of the method: as §1
[6] = The amount of iron absorbed by the treated animals at postdrug dosage of 150(umol/kg) (route sc)using distill water as vehical; assay type: functional, Cercopithecidae; summary of the method: as §2
[7] = The amount of iron absorbed by the treated animals at postdrug dosage of 150(umol/kg) (route per oral)using 40% cremophore as vehical in Cebus monkeys; assay type: functional; summary of the method: as §2
[8] = The amount of iron absorbed by the untreated over a period of 3 days animals at prodrug dosage of 150(umol/kg) (route per oral)using 40% cremophore as vehical in Cebus monkeys; assay type: functional; summary of the method: as §1

## O=C(O)[C@@H]1CSC(c2c(O)ccc3ccccc23)=N1
[1]
  Predrug: 54 µg/kg
[2]
  Postdrug: -9 µg/kg
[3]
  Predrug: 26 µg/kg
[4]
  Postdrug: 63 µg/kg

## O=C(O)[C@H]1CSC(c2c(O)ccc3ccccc23)=N1
[1]
  Predrug: 358 µg/kg
[4]
  Postdrug: 381 µg/kg

## CC(=O)N(O)CCCCCNC(=O)CCC(=O)N(O)CCCCCNC(=O)CCC(=O)N(O)CCCCCN [DEFEROXAMINE]
[5]
  Predrug: 217 µg/kg
[6]
  Postdrug: 245 µg/kg

## C[C@]1(C(=O)O)CSC(c2ncccc2O)=N1 [DESFERRITHIOCIN]
[7]
  Postdrug: -500 µg/kg
[8]
  Predrug: 230 µg/kg

## O=C(O)[C@H]1CSC(c2cc3ccccc3cc2O)=N1
[1]
  Predrug: 25 µg/kg
[2]
  Postdrug: 156 µg/kg
[3]
  Predrug: 164 µg/kg
[4]
  Postdrug: -162 µg/kg

## O=C(O)[C@@H]1CSC(c2cc3ccccc3cc2O)=N1
[1]
  Predrug: 118 µg/kg
[2]
  Postdrug: 120 µg/kg
[3]
  Predrug: 80 µg/kg
[4]
  Postdrug: 49 µg/kg
